Measurements reported in ChEMBL document CHEMBL1133953, “Modulation of human mammary cell sensitivity to paclitaxel by new quinoline sulfonamides” (Bioorg Med Chem Lett, 2001).
Values joined by “and” are separate entries in the source; they are usually repeats but may differ in a detail not shown here. Identical values can stand only once.

How the values were obtained:
MDA-MB-435 [1] = assay: Percent reduction of inhibitory concentration against LCC6-MDR human breast cancer cell line at 5 uM concentration; assay type: functional; conditions: for Reduction: in the assay text read “at 1 uM concentration” for “at 5 uM concentration”
Summary of the method: (§1)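 Paclitaxel was tested against MDR1-transfected LCC6-MDR cells while co-administered with each reversal agent at fixed concentrations (four levels overall). Paclitaxel IC50 was determined under each condition. Percent IC50 reduction, taken as reversal activity, was calculated relative to paclitaxel alone.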

MDA-MB-435 [2] = assay: Percent reduction of inhibitory concentration against LCC6-MDR human breast cancer cell line at 1 uM concentration
MDA-MB-435 [3] = assay: Reversal activity against LCC6-MDR human breast carcinoma cell line; assay type: functional; summary of the method: as §1
MDA-MB-435 [4] = assay: Inhibition of LCC6-WT-human breast carcinoma cell line growth was determined at 10 uM; assay type: functional
MDA-MB-435 [5] = assay: Cytotoxicity against paclitaxel resistant LCC6-MDR-MDR1 transfected cell line; assay type: functional, cell-based; conditions: Homo sapiens
MDA-MB-435 [6] = assay: Inhibition of LCC6-MDR-MDR1 transfected cell line growth was determined at 10 uM; assay type: functional; conditions: Homo sapiens
MDA-MB-435 [7] = assay: Cytotoxicity against paclitaxel sensitive LCC6-WT-human breast carcinoma cell line; assay type: functional, cell-based
MDA-MB-435 [8] = assay: Inhibition of LCC6-MDR human breast carcinoma cell line growth was determined at 1 uM; No growth inhibition; assay type: functional, cell-based
MDA-MB-435 [9] = assay: Inhibition of LCC6-MDR human breast carcinoma cell line growth was determined at 5 uM; No growth inhibition; assay type: functional, cell-based
MDA-MB-435 [10] = assay: Inhibitory concentration against LCC6-MDR human breast cancer cell line; assay type: functional, cell-based; summary of the method: as §1

IC50 reduction (MDA-MB-435 [1]) | Structure (SMILES) | IC50 (MDA-MB-435 [5]) | IC50 (MDA-MB-435 [7]) | inhibition (MDA-MB-435 [8]) | inhibition (MDA-MB-435 [9]) | further results
99% | CC(=O)O[C@H]1C(=O)[C@@]2(C)C([C@H](OC(=O)c3ccccc3)[C@]3(O)C[C@H](OC(=O)[C@H](O)[C@@H](NC(=O)c4ccccc4)c4ccccc4)C(C)=C1C3(C)C)[C@]1(OC(C)=O)CO[C@@H]1C[C@@H]2O.O=S(=O)(c1ccc2ccccc2c1)N(CCCCNc1ccnc2cc(Cl)ccc12)Cc1ccccc1 (some centres undefined) [listing 1 of 2 here] | – | – | – | – | Reduction (MDA-MB-435 [1]): 70%
97% | CC(=O)O[C@H]1C(=O)[C@@]2(C)C([C@H](OC(=O)c3ccccc3)[C@]3(O)C[C@H](OC(=O)[C@H](O)[C@@H](NC(=O)c4ccccc4)c4ccccc4)C(C)=C1C3(C)C)[C@]1(OC(C)=O)CO[C@@H]1C[C@@H]2O.COc1cc(NC(C)CCCNS(=O)(=O)c2ccc3ccccc3c2)c2ncccc2c1 (some centres undefined) [listing 1 of 2 here] | – | – | – | – | Reduction (MDA-MB-435 [1]): 36%
96% | CC(=O)O[C@H]1C(=O)[C@@]2(C)C([C@H](OC(=O)c3ccccc3)[C@]3(O)C[C@H](OC(=O)[C@H](O)[C@@H](NC(=O)c4ccccc4)c4ccccc4)C(C)=C1C3(C)C)[C@]1(OC(C)=O)CO[C@@H]1C[C@@H]2O.COc1cc(NC(C)CCCN(Cc2ccccc2)S(=O)(=O)c2ccc3ccccc3c2)c2ncccc2c1 (some centres undefined) [listing 1 of 2 here] | – | – | – | – | Reduction (MDA-MB-435 [2]): 55%
99% and 54% and 39% | CC(=O)O[C@H]1C(=O)[C@@]2(C)C([C@H](OC(=O)c3ccccc3)[C@]3(O)C[C@H](OC(=O)[C@H](O)[C@@H](NC(=O)c4ccccc4)c4ccccc4)C(C)=C1C3(C)C)[C@]1(OC(C)=O)CO[C@@H]1C[C@@H]2O.O=S(=O)(c1ccc2ccccc2c1)N(CCCCCCNc1ccnc2cc(Cl)ccc12)Cc1ccccc1 (some centres undefined) [listing 1 of 2 here] | – | – | – | – | Reversal activity (MDA-MB-435 [3]): 99%
– | COc1cc(NC(C)CCCNS(=O)(=O)c2ccc3ccccc3c2)c2ncccc2c1 (centres undefined) | > 10000 nM | > 10000 nM | – | – | inhibition at 10 µM (MDA-MB-435 [4]): 16%; inhibition at 10 µM (MDA-MB-435 [6]): 8%
– | CC(=O)O[C@H]1C(=O)[C@@]2(C)C([C@H](OC(=O)c3ccccc3)[C@]3(O)C[C@H](OC(=O)[C@H](O)[C@@H](NC(=O)c4ccccc4)c4ccccc4)C(C)=C1C3(C)C)[C@]1(OC(C)=O)CO[C@@H]1C[C@@H]2O.COc1cc(NC(C)CCCN(Cc2ccccc2)S(=O)(=O)c2ccc3ccccc3c2)c2ncccc2c1 (some centres undefined) [listing 2 of 2 here] | – | – | No inhibition | No inhibition | –
– | CC(=O)O[C@H]1C(=O)[C@@]2(C)C([C@H](OC(=O)c3ccccc3)[C@]3(O)C[C@H](OC(=O)[C@H](O)[C@@H](NC(=O)c4ccccc4)c4ccccc4)C(C)=C1C3(C)C)[C@]1(OC(C)=O)CO[C@@H]1C[C@@H]2O.O=S(=O)(c1ccc2ccccc2c1)N(CCCCCCNc1ccnc2cc(Cl)ccc12)Cc1ccccc1 (some centres undefined) [listing 2 of 2 here] | – | – | No inhibition | No inhibition | –
– | COc1cc(NC(C)CCCN(Cc2ccccc2)S(=O)(=O)c2ccc3ccccc3c2)c2ncccc2c1 (centres undefined) | > 10000 nM | > 10000 nM | – | – | inhibition at 10 µM (MDA-MB-435 [4]): 0%; inhibition at 10 µM (MDA-MB-435 [6]): 8%
– | CC(=O)O[C@H]1C(=O)[C@@]2(C)C([C@H](OC(=O)c3ccccc3)[C@]3(O)C[C@H](OC(=O)[C@H](O)[C@@H](NC(=O)c4ccccc4)c4ccccc4)C(C)=C1C3(C)C)[C@]1(OC(C)=O)CO[C@@H]1C[C@@H]2O.COc1cc(NC(C)CCCNS(=O)(=O)c2ccc3ccccc3c2)c2ncccc2c1 (some centres undefined) [listing 2 of 2 here] | – | – | No inhibition | No inhibition | –
– | O=S(=O)(c1ccc2ccccc2c1)N(CCCCNc1ccnc2cc(Cl)ccc12)Cc1ccccc1 | > 10000 nM | > 10000 nM | – | – | inhibition at 10 µM (MDA-MB-435 [4]): 6%; inhibition at 10 µM (MDA-MB-435 [6]): 3%
– | CC(=O)O[C@H]1C(=O)[C@@]2(C)C([C@H](OC(=O)c3ccccc3)[C@]3(O)C[C@H](OC(=O)[C@H](O)[C@@H](NC(=O)c4ccccc4)c4ccccc4)C(C)=C1C3(C)C)[C@]1(OC(C)=O)CO[C@@H]1C[C@@H]2O.O=S(=O)(c1ccc2ccccc2c1)N(CCCCNc1ccnc2cc(Cl)ccc12)Cc1ccccc1 (some centres undefined) [listing 2 of 2 here] | – | – | No inhibition | No inhibition | –
– | O=S(=O)(c1ccc2ccccc2c1)N(CCCCCCNc1ccnc2cc(Cl)ccc12)Cc1ccccc1 | 2000 nM | 1700 nM | – | – | –
0% | CC(=O)O[C@H]1C(=O)[C@@]2(C)[C@H]([C@H](OC(=O)c3ccccc3)[C@]3(O)C[C@H](OC(=O)[C@H](O)[C@@H](NC(=O)c4ccccc4)c4ccccc4)C(C)=C1C3(C)C)[C@]1(OC(C)=O)CO[C@@H]1C[C@@H]2O [PACLITAXEL] | 612 nM | 8 nM | – | – | IC50 (MDA-MB-435 [10]): 490 nM
